Experimental data reported in ChEMBL document CHEMBL3124903, “Synthesis, docking and evaluation of antioxidant and antimicrobial activities of novel 1,2,4-triazolo[3,4-b][1,3,4]thiadiazol-6-yl)selenopheno[2,3-d]pyrimidines” (Eur J Med Chem, 2014).
Converted amounts (≈) assume the structure as drawn.

What was measured:
Format in all cases: functional
[1] = system: Radical scavenging activity; assay: Antioxidant activity assessed as DPPH radical scavenging activity after 30 mins by spectrophotometric assay
Method in brief: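 The compound is mixed with methanolic DPPH and incubated for 30 min at room temperature. Absorbance is read against a blank at 517 nm. Percent scavenging is taken from absorbance of a control with all reagents except the compound versus the sample. Runs are in triplicate, and IC50 is reported.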

[2] = Antioxidant activity assessed as H2O2 radical scavenging activity
Aspergillus flavus = assay: Antifungal activity against Aspergillus flavus assessed as growth inhibition by NCCLS broth dilution assay
Bacillus subtilis = assay: Antibacterial activity against Bacillus subtilis assessed as growth inhibition by microdilution broth susceptibility assay
Candida albicans = assay: Antifungal activity against Candida albicans assessed as growth inhibition by NCCLS broth dilution assay
Method in brief: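 Yeast susceptibility is tested by the NCCLS reference broth dilution method. MIC is read as the endpoint, and a DMSO vehicle control is included.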

[3] = Antioxidant activity assessed as NO radical scavenging activity after 150 mins by griess reagent method
Klebsiella pneumoniae = assay: Antibacterial activity against Klebsiella pneumoniae assessed as growth inhibition by microdilution broth susceptibility assay
Staphylococcus aureus = assay: Antibacterial activity against Staphylococcus aureus assessed as growth inhibition by microdilution broth susceptibility assay
Escherichia coli = assay: Antibacterial activity against Escherichia coli assessed as growth inhibition by microdilution broth susceptibility assay

Structure (SMILES)	IC50 [1] [µg/mL]	IC50 [2] [µg/mL]	MIC (Aspergillus flavus) [µg/mL]	MIC (Bacillus subtilis) [µg/mL]	MIC (Candida albicans) [µg/mL]	IC50 [3] [µg/mL]	MIC (Klebsiella pneumoniae) [µg/mL]	MIC (Staphylococcus aureus) [µg/mL]	MIC (Escherichia coli) [µg/mL]
Cc1c(-c2nn3c(-c4ccccc4)nnc3s2)[se]c2ncnc(Nc3ccc(Cl)cc3)c12	14.82 (≈ 28.3 µM)	17.03 (≈ 32.6 µM)	50 (≈ 95.6 µM)	> 100	> 100	18.41 (≈ 35.2 µM)	> 100	50	> 100
Cc1ccc(-c2nnc3sc(-c4[se]c5ncnc(Nc6ccc(Cl)cc6)c5c4C)nn23)cc1	13.31 (≈ 24.8 µM)	19.14 (≈ 35.6 µM)	50 (≈ 93.1 µM)	50	> 100	21.64 (≈ 40.3 µM)	25	25	50
COc1ccc(-c2nnc3sc(-c4[se]c5ncnc(Nc6ccc(Cl)cc6)c5c4C)nn23)cc1	12.75 (≈ 23.1 µM)	21.09 (≈ 38.1 µM)	6.25 (≈ 11.3 µM)	25	6.25 (≈ 11.3 µM)	19.82 (≈ 35.8 µM)	25	12.5	12.5
Cc1c(-c2nn3c(-c4ccc(O)cc4)nnc3s2)[se]c2ncnc(Nc3ccc(Cl)cc3)c12	11.02 (≈ 20.4 µM)	15.38 (≈ 28.5 µM)	3.12 (≈ 5.79 µM)	3.12	1.56 (≈ 2.89 µM)	13.72 (≈ 25.5 µM)	6.25	6.25	6.25
Cc1c(-c2nn3c(-c4ccc([N+](=O)[O-])cc4)nnc3s2)[se]c2ncnc(Nc3ccc(Cl)cc3)c12	33.28 (≈ 58.6 µM)	48.31 (≈ 85.1 µM)	> 100	> 100	> 100	46.92 (≈ 82.6 µM)	> 100	> 100	> 100
Cc1c(-c2nn3c(-c4ccccc4)nnc3s2)[se]c2ncnc(Nc3ccc(F)c(Cl)c3)c12	13.24 (≈ 24.5 µM)	22.92 (≈ 42.4 µM)	50 (≈ 92.4 µM)	50	25 (≈ 46.2 µM)	20.27 (≈ 37.5 µM)	100	50	100
Cc1ccc(-c2nnc3sc(-c4[se]c5ncnc(Nc6ccc(F)c(Cl)c6)c5c4C)nn23)cc1	12.86 (≈ 23.2 µM)	18.36 (≈ 33.1 µM)	12.5 (≈ 22.5 µM)	12.5	25 (≈ 45.1 µM)	16.52 (≈ 29.8 µM)	12.5	6.25	12.5
COc1ccc(-c2nnc3sc(-c4[se]c5ncnc(Nc6ccc(F)c(Cl)c6)c5c4C)nn23)cc1	10.41 (≈ 18.2 µM)	17.08 (≈ 29.9 µM)	3.12 (≈ 5.47 µM)	3.12	3.12 (≈ 5.47 µM)	12.74 (≈ 22.3 µM)	6.25	6.25	6.25
Cc1c(-c2nn3c(-c4ccc(O)cc4)nnc3s2)[se]c2ncnc(Nc3ccc(F)c(Cl)c3)c12	9.46 (≈ 17 µM)	12.54 (≈ 22.5 µM)	1.56 (≈ 2.8 µM)	3.12	1.56 (≈ 2.8 µM)	8.2 (≈ 14.7 µM)	3.12	3.12	3.12
Cc1c(-c2nn3c(-c4ccc([N+](=O)[O-])cc4)nnc3s2)[se]c2ncnc(Nc3ccc(F)c(Cl)c3)c12	26.94 (≈ 46 µM)	36.42 (≈ 62.2 µM)	> 100	100	> 100	30.17 (≈ 51.5 µM)	50	100	50
O=C1O[C@H]([C@@H](O)CO)C(O)=C1O [ASCORBIC ACID]	12.27 (≈ 69.7 µM)	15.24 (≈ 86.5 µM)	–	–	–	14.62 (≈ 83 µM)	–	–	–
Cc1cc(C(C)(C)C)c(O)c(C(C)(C)C)c1 [BUTYLATED HYDROXYTOLUENE]	16.53 (≈ 75 µM)	17.82 (≈ 80.9 µM)	–	–	–	19.06 (≈ 86.5 µM)	–	–	–
O=C(O)c1cn(C2CC2)c2cc(N3CCNCC3)c(F)cc2c1=O [CIPROFLOXACIN]	–	–	–	6.25	–	–	6.25	–	–
OC(Cn1cncn1)(Cn1cncn1)c1ccc(F)cc1F [FLUCONAZOLE]	–	–	3.12 (≈ 10.2 µM)	–	3.12 (≈ 10.2 µM)	–	–	–	–
